Reference: paper PMC3580179 (Biopharmaceutics & drug disposition, 2010)
Values joined by “and” are separate entries in the source; they are usually repeats but may differ in a detail not shown here. Identical values can stand only once. Like-named read-outs stand apart in the source and are kept apart here. Marks after values point to notes of the source that are not given here.

What was measured:
Blood cell partitioning = format: in vitro ADME; details: rat, fresh pooled rat blood
Procedure, shortened: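 Fresh pooled rat blood spiked 1:100 with test compound in methanol (final 10 μg/mL). Incubated 2 h at 37°C in a shaking water bath. Plasma separated at once by centrifugation and assayed by HPLC-UV to give the blood-to-plasma concentration ratio (CB/CP). Run in triplicate.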

[1] = format: in vivo, Nrf2 wild type C57BL/6J (+/+) mice; details: for AUC / Cmax / MRT / Tmax: male, C57BL/6J, mouse, plasma
Procedure, shortened: (§1)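 Age-matched male C57BL/6J mice, Nrf2 (+/+) or (−/−), 10–15 weeks old, on AIN-76A diet from 3 days before dosing. Dosed 500 mg/kg by oral gavage after an overnight fast, or 100 mg/kg i.p.; vehicle Cremophor EL/tween-80/ethanol/water (2:1:1:6). Composite sampling by heart puncture from 2 min (i.p. only) or 7.5 min to 36 h, three mice per time point. Non-compartmental analysis; t1/2 = ln2/kel from terminal slope.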

[2] = format: in vivo, Nrf2 knockout C57BL/6J (−/−) mice; details: for AUC0-∞ /Dose: Nrf2(−/−) mice; for AUC, folds increase: Nrf2(−/−) vs Nrf2(+/+) mice; for AUC / Cmax / MRT / Tmax / half-life: male, C57BL/6J, mouse, plasma
Procedure, shortened: as §1

[3] = Pharmacokinetics after intravenous administration to rats; format: in vivo, male Sprague-Dawley rats; details: rat; for MRT / Vd / clearance / half-life / AUC(0-inf): male, Sprague-Dawley; for AUC(0-inf): AUC0-∞
Procedure, shortened: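 Male Sprague-Dawley rats (250–300 g) with jugular vein cannulae, fed antioxidant-free AIN-76A diet and acclimatized 3 days. Single i.v. dose of 10 or 20 mg/kg via cannula in Cremophor EL/tween-80/ethanol/water (2:1:1:6). Blood (200 μL) sampled from 2 min to 36 h; plasma stored at −80°C and assayed by HPLC-UV. Non-compartmental analysis: log-linear trapezoidal AUC, CL = Dose/AUC0-∞, MRT = AUMC0-∞/AUC0-∞.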

[4] = Pharmacokinetics after oral administration to rats; format: in vivo, male Sprague-Dawley rats; details: rat; for Cmax / AUC(0-inf) / MRT / half-life: male, Sprague-Dawley, po
[5] = p.o. 250 mg/kg, regular emulsion

SMILES: O=C(CC(=O)c1ccccc1)c1ccccc1 [DBM, 1,3-Diphenyl-1,3-propanedione]
- blood plasma ratio at 2 h, 10 μg/mL (Blood cell partitioning): 0.93 ± 0.19
- AUC0-∞ /Dose ([1]; Nrf2(+/+) mice, i.p. 100 mg/kg): 0.096 (μg·h/mL)/(mg/kg)
- AUC0-∞ /Dose ([1]; Nrf2(+/+) mice, p.o. 500 mg/kg): 0.129 (μg·h/mL)/(mg/kg)
- Apparent terminal t1/2 ([1]; Nrf2(+/+) mice, p.o. 500 mg/kg, 500 mg/kg): 6.09 h
- AUC ([1]; ip, 100 mg/kg): 9620 ng·h/mL
- Cmax ([1]; ip, 100 mg/kg): 4560 ng/mL
- MRT ([1]; ip, 100 mg/kg): 2.76 h
- Tmax ([1]; ip, 100 mg/kg): 0.25 h
- AUC ([1]; po, 500 mg/kg): 64600 ng·h/mL
- Cmax ([1]; po, 500 mg/kg): 23200 ng/mL
- MRT ([1]; po, 500 mg/kg): 4.73 h
- Tmax ([1]; po, 500 mg/kg): 0.25 h
- peak plasma concentration ([1]; mice, i.p. 100 mg/kg, genotype not given, context Nrf2(+/+)): 20.4 µM
- AUC0-∞ /Dose ([2]; i.p. 100 mg/kg): 0.221 (μg·h/mL)/(mg/kg)
- AUC0-∞ /Dose ([2]; p.o. 500 mg/kg): 0.171 (μg·h/mL)/(mg/kg)
- AUC, folds increase ([2]; i.p. 100 mg/kg): 2.3 fold
- AUC, folds increase ([2]; p.o. 500 mg/kg): 1.3 fold
- apparent terminal half-life, fold increase ([2]; Nrf2 knockout vs wild type mice, i.p. 100 mg/kg): 2 fold
- AUC ([2]; ip, 100 mg/kg): 22100 ng·h/mL
- Cmax ([2]; ip, 100 mg/kg): 6860 ng/mL
- MRT ([2]; ip, 100 mg/kg): 5.15 h
- Tmax ([2]; ip, 100 mg/kg): 0.25 h
- half-life ([2]; ip, 100 mg/kg): 5.04 h
- AUC ([2]; po, 500 mg/kg): 85600 ng·h/mL
- Cmax ([2]; po, 500 mg/kg): 17400 ng/mL
- MRT ([2]; po, 500 mg/kg): 6.36 h
- Tmax ([2]; po, 500 mg/kg): 0.25 h
- half-life ([2]; po, 500 mg/kg): 8.52 h
- MRT ([3]; plasma, iv, 10 mg/kg): 10.4 ± 3.33 h
- Vd ([3]; plasma, iv, 10 mg/kg): 6.75 ± 1.85 L/kg
- clearance ([3]; plasma, iv, 10 mg/kg): 11.8 mL/min/kg
- half-life ([3]; plasma, iv, 10 mg/kg): 14.4 ± 5 h
- AUC(0-inf) ([3]; plasma, iv, 10 mg/kg, i.v. 10 mg/kg): 16500 ± 7850 ng·h/mL
- MRT ([3]; plasma, iv, 20 mg/kg): 10.2 ± 6.1 h
- Vd ([3]; plasma, iv, 20 mg/kg): 7.35 ± 4.26 L/kg
- clearance ([3]; plasma, iv, 20 mg/kg): 12 mL/min/kg
- half-life ([3]; plasma, iv, 20 mg/kg): 12 ± 5.34 h
- AUC(0-inf) ([3]; plasma, iv, 20 mg/kg, i.v. 20 mg/kg): 27900 ± 2400 ng·h/mL
- clearance ([3]; whole blood, intravenous, 10 mg/kg): ~12.7 mL/min/kg
- AUC0-∞ /Dose ([3]; i.v. 10 mg/kg, 10 mg/kg): 1.65 (μg·h/mL)/(mg/kg) and 1.65 ± 0.79 (μg·h/mL)/(mg/kg)
- AUC0-∞ ([3]; i.v. 20 mg/kg, 20 mg/kg): 28000 ± 2400 ng·h/mL
- AUC0-∞ /Dose ([3]; i.v. 20 mg/kg, 20 mg/kg): 1.40 (μg·h/mL)/(mg/kg) and 1.40 ± 0.12 (μg·h/mL)/(mg/kg)
- Cmax ([4]; in vivo, 250 mg/kg): 2880 ± 740 ng/mL
- AUC(0-inf) ([4]; plasma, 10 mg/kg): 2250 ± 330 ng·h/mL
- Cmax ([4]; plasma, 10 mg/kg): 340 ± 40 ng/mL
- MRT ([4]; plasma, 10 mg/kg): 7.6 ± 2.3 h
- half-life ([4]; plasma, 10 mg/kg): 11 ± 3 h
- AUC(0-inf) ([4]; plasma, 50 mg/kg): 9460 ± 1620 ng·h/mL
- Cmax ([4]; plasma, 50 mg/kg): 1500 ± 410 ng/mL
- MRT ([4]; plasma, 50 mg/kg): 9.4 ± 2 h
- half-life ([4]; plasma, 50 mg/kg): 9.3 ± 2 h
- AUC(0-inf) ([4]; plasma, 250 mg/kg): 30400 ± 6890 ng·h/mL
- Cmax ([4]; plasma, 250 mg/kg): 3020 ± 660 ng/mL
- MRT ([4]; plasma, 250 mg/kg): 12 ± 4.3 h
- half-life ([4]; plasma, 250 mg/kg): 11 ± 8 h
- AUC0-∞ /Dose ([4]; p.o. 10 mg/kg, regular emulsion): 0.225 ± 0.033 (μg·h/mL)/(mg/kg)
- Ka (absorption rate constant) ([4]; p.o. 50 mg/kg, regular emulsion, Gastroplus three-compartment fitting): 0.029 ± 0.046 h⁻¹
- AUC0-∞ /Dose [4, 5]: 0.122 ± 0.027 ^a (μg·h/mL)/(mg/kg)
- fraction absorbed in GIT (deconvolution analysis) [4, 5]: 10.8%
- Tmax ([4]; p.o. 250 mg/kg, regular emulsion, 250 mg/kg): 4.0 ± 2.0 h
